One experiment has as its system DU-145. In words: Growth inhibition of human DU145 cells by SRB assay. The format is functional, cell-based.
In another experiment the test system is A549. In words: Growth inhibition of human A549 cells by SRB assay. The format is functional, cell-based. For orientation: In SRB staining, fixed cells bind dye roughly in proportion to their protein.
For a further experiment, the species on record is Homo sapiens. Description: Effect on human G-quadruplex DNA stability by FRET assay. An outline of the steps: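 Oligonucleotide F21T (21-mer d[GGG(TTAGGG)3], donor–acceptor end-labelled) annealed at 400 nM in 50 mM KCl, 10 mM cacodylic acid pH 7.4 (92° 2 min, cooled over 4 h); 200 nM final with ligand 0.10–10.00 µM. Fluorescence read at 0.5° steps, 30–100° at 1°/min, excitation 450–495, detection 515–545 nm; ΔTm from melting, triplicate.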

Experiment [1] has as its target Telomerase reverse transcriptase (Homo sapiens, UniProt O14746). In words: Inhibition of human telomerase by TRAP assay. The procedure, abridged:
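Modified TRAP using A2780 ovarian carcinoma cell extract (1 µg protein) in 20 mM Tris-HCl pH 8.3, 68 mM KCl, 1.5 mM MgCl2, 1 mM EGTA, 0.05% Tween 20, 125 µM dNTPs, TS primer; 10 min at 30° with or without drug, heat-inactivated, then ACX primer PCR, 33 cycles. SYBR Green-stained PAGE products quantified by fluorescence; telEC50, triplicate.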

The test system of the next experiment is MCF7. In words: Growth inhibition of human MCF7 cells by SRB assay. The format is functional, cell-based.

SMILES strings stand for the structures.

As usually defined, the IC50 is the concentration at which inhibition is half-maximal. Usually ΔTm stands for the shift of the melting midpoint relative to a reference. As usually defined, the EC50 is the midpoint of the concentration-response curve. A lower EC50 goes with greater potency.

Sequence of Telomerase reverse transcriptase (O14746 whole entry): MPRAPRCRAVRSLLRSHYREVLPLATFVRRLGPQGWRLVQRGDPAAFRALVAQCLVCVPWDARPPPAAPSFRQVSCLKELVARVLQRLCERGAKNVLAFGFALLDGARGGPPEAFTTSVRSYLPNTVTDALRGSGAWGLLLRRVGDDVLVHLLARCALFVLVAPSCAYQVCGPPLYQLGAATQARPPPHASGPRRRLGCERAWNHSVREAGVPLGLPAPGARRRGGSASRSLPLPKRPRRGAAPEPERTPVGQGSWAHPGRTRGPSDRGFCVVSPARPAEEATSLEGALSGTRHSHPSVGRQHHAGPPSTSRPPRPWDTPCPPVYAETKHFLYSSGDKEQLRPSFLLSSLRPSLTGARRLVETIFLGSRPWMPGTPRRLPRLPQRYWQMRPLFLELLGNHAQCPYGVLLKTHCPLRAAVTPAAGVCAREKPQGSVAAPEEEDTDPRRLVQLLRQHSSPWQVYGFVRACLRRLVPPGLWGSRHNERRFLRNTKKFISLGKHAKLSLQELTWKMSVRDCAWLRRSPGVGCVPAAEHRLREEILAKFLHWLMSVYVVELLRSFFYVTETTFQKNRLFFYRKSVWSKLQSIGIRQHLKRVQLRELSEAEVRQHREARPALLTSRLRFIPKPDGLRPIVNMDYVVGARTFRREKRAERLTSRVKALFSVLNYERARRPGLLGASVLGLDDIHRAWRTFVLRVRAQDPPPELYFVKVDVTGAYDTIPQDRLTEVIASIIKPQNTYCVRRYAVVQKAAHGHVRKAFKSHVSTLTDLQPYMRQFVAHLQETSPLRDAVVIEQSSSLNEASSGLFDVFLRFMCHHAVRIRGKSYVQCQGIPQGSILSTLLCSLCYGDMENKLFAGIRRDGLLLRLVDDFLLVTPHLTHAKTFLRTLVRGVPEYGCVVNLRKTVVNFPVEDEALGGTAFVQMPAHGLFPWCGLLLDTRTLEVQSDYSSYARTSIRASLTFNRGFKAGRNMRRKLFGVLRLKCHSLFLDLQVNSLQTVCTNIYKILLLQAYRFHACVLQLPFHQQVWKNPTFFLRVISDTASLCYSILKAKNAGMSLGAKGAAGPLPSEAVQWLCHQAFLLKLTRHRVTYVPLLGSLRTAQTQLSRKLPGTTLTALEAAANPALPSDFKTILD

Turning to `COc1cc(CNc2c3ccc(NC(=O)CCN4CCCCC4)cc3nc3cc(NC(=O)CCN4CCCCC4)ccc23)cc(OC)c1`, the IC50 with DU-145 turned out to be 470 nM; in the experiment on A549, 370 nM; in the experiment on MCF7 it was 200 nM. The ΔTm in the experiment filed under Homo sapiens was 30 °C. For the same compound, the EC50 in experiment [1] was determined as 440 nM.

With `Cc1cccc(CNc2c3ccc(NC(=O)CCN4CCCC4)cc3nc3cc(NC(=O)CCN4CCCC4)ccc23)c1`, the half-maximal inhibitory concentration (IC50) is 10000 nM in the experiment on DU-145, 1190 nM in the experiment on A549 and 3000 nM in the experiment on MCF7. Besides, in the experiment filed under Homo sapiens, the thermal shift (ΔTm) was found to be 29.5 °C. Further, in experiment [1], the EC50 worked out at 1000 nM.

On to `Cc1cccc(CNc2c3ccc(NC(=O)CCN4CCCCC4)cc3nc3cc(NC(=O)CCN4CCCCC4)ccc23)c1`, for which the IC50 in the experiment with DU-145 was found to be 770 nM; in the experiment on A549, 500 nM; in the experiment with MCF7 it was 460 nM. In addition, the ΔTm in the experiment filed under Homo sapiens turned out to be 31 °C. The same compound registered a half-maximal effective concentration (EC50) in experiment [1] of 230 nM.

On to `O=C(CCN1CCCC1)Nc1ccc2c(NCc3ccc(F)c(F)c3)c3ccc(NC(=O)CCN4CCCC4)cc3nc2c1`, for which the IC50 with DU-145 amounted to 9750 nM; in the experiment with A549, 2110 nM; with MCF7 it was 2260 nM. The ΔTm in the experiment listed under Homo sapiens came out at 29.5 °C. This compound showed an EC50 in experiment [1] of 30 nM.

Regarding `CN(C)c1ccc(Nc2c3ccc(NC(=O)CCN4CCCCC4)cc3nc3cc(NC(=O)CCN4CCCCC4)ccc23)cc1`, the IC50 came to 2570 nM in the experiment on DU-145, 2000 nM in the experiment on A549 and 540 nM in the experiment on MCF7. The ΔTm in the experiment listed under Homo sapiens came to 21 °C. This compound displayed a concentration for a half-maximal effect (EC50) in experiment [1] of 360 nM.

With `CN(C)c1ccc(Nc2c3ccc(NC(=O)CCN4CCCC4)cc3nc3cc(NC(=O)CCN4CCCC4)ccc23)cc1`, the results for the IC50 with DU-145, in the experiment on A549 and with MCF7 were 2300 nM, 2420 nM and 2530 nM, respectively. Moreover, the ΔTm in the experiment listed under Homo sapiens is 28 °C. In experiment [1], this compound registered an EC50 of 120 nM.

As for `O=C(CCN1CCCCC1)Nc1ccc2c(NCc3ccc(F)c(F)c3)c3ccc(NC(=O)CCN4CCCCC4)cc3nc2c1`, the IC50 amounted to 2250 nM with DU-145, 1200 nM with A549 and 520 nM with MCF7. Also, in the experiment listed under Homo sapiens, the thermal shift (ΔTm) amounted to 26.5 °C. In addition, in experiment [1], the EC50 turned out to be 880 nM.

As to `O=C(CCN1CCCC1)Nc1ccc2c(NCc3cc(F)cc(C(F)(F)F)c3)c3ccc(NC(=O)CCN4CCCC4)cc3nc2c1`, the half-maximal inhibitory concentration (IC50) was 2530 nM with DU-145, 2000 nM in the experiment with A549 and 1000 nM in the experiment with MCF7. Further, in the experiment filed under Homo sapiens, the shift in melting temperature (ΔTm) was 30.5 °C. In experiment [1], the EC50 turned out to be 240 nM.

`O=C(CCN1CCCC1)Nc1ccc2c(NCc3cc(C(F)(F)F)cc(C(F)(F)F)c3)c3ccc(NC(=O)CCN4CCCC4)cc3nc2c1`: the half-maximal inhibitory concentration (IC50) in the experiment with DU-145 was 2610 nM; in the experiment with A549, 6300 nM; in the experiment with MCF7, 1070 nM. Moreover, the shift in melting temperature (ΔTm) in the experiment listed under Homo sapiens worked out at 27.5 °C. The compound further showed a concentration giving a half-maximal response (EC50) in experiment [1] of 860 nM.

As to `COc1cc(CNc2c3ccc(NC(=O)CCN4CCCC4)cc3nc3cc(NC(=O)CCN4CCCC4)ccc23)cc(OC)c1`, the IC50 in the experiment with DU-145 stood at 10400 nM; in the experiment on A549 it was 4570 nM; in the experiment with MCF7 it was 3720 nM. In addition, in the experiment listed under Homo sapiens, the ΔTm was 32.5 °C. This compound displayed a 50% effective concentration (EC50) in experiment [1] of 350 nM.

`Cc1cccc(CNc2c3ccc(NC(=O)CCN4CCC(C)CC4)cc3nc3cc(NC(=O)CCN4CCC(C)CC4)ccc23)c1`: the values for the half-maximal inhibitory concentration (IC50) in the experiment with DU-145, in the experiment with A549 and in the experiment on MCF7 were 630 nM, 570 nM and 580 nM, respectively. Further, the ΔTm in the experiment listed under Homo sapiens turned out to be 24 °C. The same compound returned an EC50 in experiment [1] of 390 nM.

These data come from ChEMBL document CHEMBL1139141, “Structure-based design of benzylamino-acridine compounds as G-quadruplex DNA telomere targeting agents” (Bioorg Med Chem Lett, 2007).
